Consider nine compounds from ChEMBL document CHEMBL1146365, “Synthesis and biological evaluation of new N-(2-hydroxy-4(or 5)-nitro/aminophenyl)benzamides and phenylacetamides as antimicrobial agents” (2007).

Test [1] has as its system Klebsiella pneumoniae. Briefly: Antibacterial activity against Klebsiella pneumoniae isolate assessed after 24 hrs by serial dilution method. In kind it is functional. The essentials:
(§1)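 Strains were subcultured twice on MHA at 37 °C overnight. Inoculum was diluted from McFarland 0.5 to 10^5 cfu/ml, giving 10^4 cfu/ml in wells. Solvent, medium and organism-only controls were included. Incubated 37 °C, humid chamber, 24 h, in triplicate. MIC = lowest concentration with no macroscopic growth.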

In test [2] the test system is Pseudomonas aeruginosa. Briefly: Antibacterial activity against Pseudomonas aeruginosa isolate assessed after 24 hrs by serial dilution method. In kind it is functional. The essentials:
as §1

Test [3] relates to Escherichia coli. Briefly: Antibacterial activity against Escherichia coli isolate assessed after 24 hrs by serial dilution method. Format: functional. The essentials:
as §1

For test [4], the system named is Bacillus subtilis. Briefly: Antibacterial activity against Bacillus subtilis ATCC 6633 assessed after 24 hrs by serial dilution method. To be noted: ATCC 6633, 24 h. Format: functional. The essentials: as §1
Test [5] has as its system Staphylococcus aureus. Briefly: Antibacterial activity against Staphylococcus aureus ATCC 25923 assessed after 24 hrs by serial dilution method. Particulars: ATCC 25923, 24 h. In kind it is functional. The essentials: as §1
Test [6] deals with Candida albicans. Briefly: Antifungal activity against Candida albicans ATCC 10231 assessed after 48 hrs by serial dilution method. In kind it is functional. To be noted: ATCC 10231, 48 h. The essentials:
(§2)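 Broth microdilution per CLSI M27-A in RPMI-1640 with L-glutamine, MOPS-buffered pH 7, with 2-fold compound dilutions. Yeasts were subcultured twice on SDA at 35 °C for 24–48 h. Inoculum was diluted from McFarland 0.5 to 10^4 cfu/ml, giving 10^3 cfu/ml in wells. Incubated 35 °C, humid chamber, 48 h, in triplicate. MIC = lowest concentration with no macroscopic growth.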

For test [7], the system named is Candida albicans. Briefly: Antifungal activity against Candida albicans isolate assessed after 48 hrs by serial dilution method. Format: functional. The essentials: as §2
Test [8] concerns Escherichia coli. Briefly: Antibacterial activity against Escherichia coli ATCC assessed after 24 hrs by serial dilution method.
Test [9] relates to Klebsiella pneumoniae. Briefly: Antibacterial activity against Klebsiella pneumoniae RSHM 574 assessed after 24 hrs by serial dilution method.
In test [10] the test system is Bacillus subtilis. Briefly: Antibacterial activity against drug-resistant Bacillus subtilis assessed after 24 hrs by serial dilution method.
Test [11] relates to Pseudomonas aeruginosa. Briefly: Antibacterial activity against Pseudomonas aeruginosa ATCC […] assessed after 24 hrs by serial dilution method.
Test [12] relates to Staphylococcus aureus. Briefly: Antibacterial activity against drug-resistant Staphylococcus aureus assessed after 24 hrs by serial dilution method.

≈ marks a conversion by molar mass, not a printed value. A value given as a limit tells only on which side of the number the result lay.

Take `O=C(Nc1cc([N+](=O)[O-])ccc1O)c1ccccc1`: the MIC in the test with Klebsiella pneumoniae [1] is 250 µg/mL (≈ 968 µM); in the test on Pseudomonas aeruginosa [2], 250 µg/mL (≈ 968 µM); in the test on Escherichia coli [3], 250 µg/mL (≈ 968 µM); in the test with Bacillus subtilis [4], 7.8 µg/mL (≈ 30.2 µM); in the test with Staphylococcus aureus [5] it was 31.2 µg/mL (≈ 121 µM); against Candida albicans [6], 125 µg/mL (≈ 484 µM). Further, the MIC against Candida albicans [7] is 250 µg/mL (≈ 968 µM); against Escherichia coli [8], 125 µg/mL (≈ 484 µM); in the test on Klebsiella pneumoniae [9] it was 125 µg/mL (≈ 484 µM); in the test on Bacillus subtilis [10], 62.5 µg/mL (≈ 242 µM); in the test with Pseudomonas aeruginosa [11], 125 µg/mL (≈ 484 µM); against Staphylococcus aureus [12], 15.6 µg/mL (≈ 60.4 µM).
As to `O=C(Nc1ccc([N+](=O)[O-])cc1O)c1ccccc1`, the MIC against Klebsiella pneumoniae [1] was determined as 250 µg/mL (≈ 968 µM); against Pseudomonas aeruginosa [2], 250 µg/mL (≈ 968 µM); in the test on Escherichia coli [3], 250 µg/mL (≈ 968 µM); in the test on Bacillus subtilis [4], 31.2 µg/mL (≈ 121 µM); in the test with Staphylococcus aureus [5], 62.5 µg/mL (≈ 242 µM); against Candida albicans [6], 62.5 µg/mL (≈ 242 µM). For the same compound, the MIC against Candida albicans [7] amounted to 125 µg/mL (≈ 484 µM); in the test with Escherichia coli [8], 125 µg/mL (≈ 484 µM); in the test on Klebsiella pneumoniae [9], 125 µg/mL (≈ 484 µM); in the test on Bacillus subtilis [10], 31.2 µg/mL (≈ 121 µM); against Pseudomonas aeruginosa [11], 125 µg/mL (≈ 484 µM); in the test on Staphylococcus aureus [12], 125 µg/mL (≈ 484 µM).
Regarding `C[C@@H]1[C@H](O)[C@@H](C)/C=C/C=C/C=C/C=C/C=C/C=C/C=C/[C@H](O[C@@H]2O[C@H](C)[C@@H](O)[C@H](N)[C@@H]2O)C[C@@H]2O[C@](O)(C[C@@H](O)C[C@@H](O)[C@H](O)CC[C@@H](O)C[C@@H](O)CC(=O)O[C@H]1C)C[C@H](O)[C@H]2C(=O)O` [AMPHOTERICIN B], in the test with Candida albicans [7], 128 µg/mL (≈ 139 µM) was the least that counted as inhibitory (MIC).
Take `CC(C)(C)c1ccc(C(=O)Nc2ccc(N)cc2O)cc1`: the MIC in the test on Klebsiella pneumoniae [1] is 125 µg/mL (≈ 440 µM); in the test on Pseudomonas aeruginosa [2], 62.5 µg/mL (≈ 220 µM); in the test on Escherichia coli [3], 125 µg/mL (≈ 440 µM); against Bacillus subtilis [4] it was 15.6 µg/mL (≈ 54.9 µM); in the test on Staphylococcus aureus [5] it was 15.6 µg/mL (≈ 54.9 µM); in the test on Candida albicans [6], 62.5 µg/mL (≈ 220 µM). The MIC was 62.5 µg/mL (≈ 220 µM) against Candida albicans [7]; 125 µg/mL (≈ 440 µM) in the test with Escherichia coli [8]; 125 µg/mL (≈ 440 µM) against Klebsiella pneumoniae [9]; 7.8 µg/mL (≈ 27.4 µM) in the test on Bacillus subtilis [10]; 62.5 µg/mL (≈ 220 µM) against Pseudomonas aeruginosa [11]; 7.8 µg/mL (≈ 27.4 µM) in the test on Staphylococcus aureus [12].
Regarding `CO[C@H]1/C=C/O[C@@]2(C)Oc3c(C)c(O)c4c(O)c(c(/C=N/N5CCN(C)CC5)c(O)c4c3C2=O)NC(=O)/C(C)=C\C=C\[C@H](C)[C@H](O)[C@@H](C)[C@@H](O)[C@@H](C)[C@H](OC(C)=O)[C@@H]1C` [RIFAMPIN], the MIC in the test with Klebsiella pneumoniae [1] is 256 µg/mL (≈ 311 µM); with Pseudomonas aeruginosa [2], 32 µg/mL (≈ 38.9 µM); with Escherichia coli [3], 62.5 µg/mL (≈ 75.9 µM); with Staphylococcus aureus [5] it was greater than 4100 µg/mL; in the test on Escherichia coli [8], greater than 4100 µg/mL; in the test on Klebsiella pneumoniae [9], 16 µg/mL (≈ 19.4 µM). Besides, the MIC came out at 256 µg/mL (≈ 311 µM) in the test on Bacillus subtilis [10], 32 µg/mL (≈ 38.9 µM) against Pseudomonas aeruginosa [11] and 512 µg/mL (≈ 622 µM) in the test on Staphylococcus aureus [12].
Take `CC1(C)S[C@@H]2[C@H](NC(=O)[C@H](N)c3ccccc3)C(=O)N2[C@H]1C(=O)O.O.O.O` [AMPICILLIN TRIHYDRATE]: the MIC is 256 µg/mL in the test on Klebsiella pneumoniae [1]; 2 µg/mL against Pseudomonas aeruginosa [2]; 500 µg/mL against Escherichia coli [3]; 16 µg/mL with Bacillus subtilis [4]; 64 µg/mL with Staphylococcus aureus [5]; greater than 4100 µg/mL against Escherichia coli [8]. In addition, the MIC is 1020 µg/mL against Klebsiella pneumoniae [9], 8 µg/mL against Bacillus subtilis [10], 4 µg/mL with Pseudomonas aeruginosa [11] and greater than 4100 µg/mL against Staphylococcus aureus [12].
For `Nc1ccc(NC(=O)Cc2ccc(F)cc2)c(O)c1`, the MIC amounted to 125 µg/mL (≈ 480 µM) against Klebsiella pneumoniae [1]; 125 µg/mL (≈ 480 µM) against Pseudomonas aeruginosa [2]; 125 µg/mL (≈ 480 µM) in the test with Escherichia coli [3]; 250 µg/mL (≈ 961 µM) in the test with Bacillus subtilis [4]; 125 µg/mL (≈ 480 µM) in the test on Staphylococcus aureus [5]; 125 µg/mL (≈ 480 µM) against Candida albicans [6]. Moreover, the MIC was found to be 125 µg/mL (≈ 480 µM) against Candida albicans [7]; 62.5 µg/mL (≈ 240 µM) against Escherichia coli [8]; 125 µg/mL (≈ 480 µM) in the test with Klebsiella pneumoniae [9]; 62.5 µg/mL (≈ 240 µM) against Bacillus subtilis [10]; 125 µg/mL (≈ 480 µM) in the test on Pseudomonas aeruginosa [11]; 62.5 µg/mL (≈ 240 µM) against Staphylococcus aureus [12].
Consider `CCc1ccc(C(=O)Nc2ccc(N)cc2O)cc1`, for which the MIC worked out at 250 µg/mL (≈ 975 µM) with Klebsiella pneumoniae [1]; 250 µg/mL (≈ 975 µM) in the test on Pseudomonas aeruginosa [2]; 250 µg/mL (≈ 975 µM) against Escherichia coli [3]; 250 µg/mL (≈ 975 µM) in the test on Bacillus subtilis [4]; 125 µg/mL (≈ 488 µM) with Staphylococcus aureus [5]; 125 µg/mL (≈ 488 µM) against Candida albicans [6]. The MIC with Candida albicans [7] stood at 125 µg/mL (≈ 488 µM); with Escherichia coli [8] it was 125 µg/mL (≈ 488 µM); with Klebsiella pneumoniae [9], 125 µg/mL (≈ 488 µM); with Bacillus subtilis [10], 31.2 µg/mL (≈ 122 µM); in the test on Pseudomonas aeruginosa [11] it was 250 µg/mL (≈ 975 µM); against Staphylococcus aureus [12], 7.8 µg/mL (≈ 30.4 µM).
Take `CCc1ccc(C(=O)Nc2ccc([N+](=O)[O-])cc2O)cc1`: the MIC against Klebsiella pneumoniae [1] was 125 µg/mL (≈ 437 µM); in the test with Pseudomonas aeruginosa [2], 250 µg/mL (≈ 873 µM); with Escherichia coli [3], 125 µg/mL (≈ 437 µM); with Bacillus subtilis [4] it was 250 µg/mL (≈ 873 µM); with Staphylococcus aureus [5], 62.5 µg/mL (≈ 218 µM); against Candida albicans [6], 125 µg/mL (≈ 437 µM). The MIC in the test on Candida albicans [7] was determined as 125 µg/mL (≈ 437 µM); against Escherichia coli [8], 125 µg/mL (≈ 437 µM); against Klebsiella pneumoniae [9] it was 500 µg/mL (≈ 1750 µM); against Bacillus subtilis [10], 15.6 µg/mL (≈ 54.5 µM); in the test with Pseudomonas aeruginosa [11], 250 µg/mL (≈ 873 µM); in the test with Staphylococcus aureus [12], 125 µg/mL (≈ 437 µM).
